Source: ChEMBL document CHEMBL1250470, “Synthesis and CYP24A1 inhibitory activity of (E)-2-(2-substituted benzylidene)- and 2-(2-substituted benzyl)-6-methoxy-tetralones” (Eur J Med Chem, 2010)

Assays:
Format in all cases: cell-based, CHO
[1] = biological target: T1, 1,25-dihydroxyvitamin D(3) 24-hydroxylase, mitochondrial (Homo sapiens, UniProt Q07973); test: Inhibition of CYP24A1 expressed in […]
T1 sequence (Q07973 whole entry): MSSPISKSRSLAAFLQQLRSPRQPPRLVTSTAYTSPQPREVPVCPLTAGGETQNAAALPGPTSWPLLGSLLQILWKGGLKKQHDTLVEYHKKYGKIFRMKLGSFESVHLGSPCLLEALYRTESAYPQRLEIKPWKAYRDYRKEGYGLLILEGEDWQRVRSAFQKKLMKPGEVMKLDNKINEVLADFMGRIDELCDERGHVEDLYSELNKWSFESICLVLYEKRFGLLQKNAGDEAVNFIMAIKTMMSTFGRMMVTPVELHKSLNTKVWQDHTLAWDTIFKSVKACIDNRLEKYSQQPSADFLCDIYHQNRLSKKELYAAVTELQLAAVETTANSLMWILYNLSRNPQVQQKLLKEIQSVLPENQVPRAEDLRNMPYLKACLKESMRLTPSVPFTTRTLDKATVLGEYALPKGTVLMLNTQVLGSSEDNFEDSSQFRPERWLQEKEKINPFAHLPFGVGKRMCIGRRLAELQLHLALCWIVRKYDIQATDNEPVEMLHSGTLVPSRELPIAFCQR

[2] = biological target: 1,25-dihydroxyvitamin D(3) 24-hydroxylase, mitochondrial (Homo sapiens, UniProt Q07973, L148F); test: Inhibition of CYP24A1 L148F mutant expressed in […]
Method in brief: (§1)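 V79-4 Chinese hamster lung fibroblasts stably expressing wild-type or mutant (L148F, M416T) CYP24A1 were grown in DMEM with FCS, antibiotics and hygromycin at 5% CO₂, then subcultured into 6-well plates for 24 h. Incubation was for 6 h in 1% BSA DMEM with 100,000 CPM/well [1β-³H]1α,25-(OH)₂D₃ and DPPD antioxidant. Inhibitors, from ethanol stocks, were tested at 10⁻⁴–10⁻⁷ M. Methanol stopped the reaction, followed by scintillation counting.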

[3] = biological target: 1,25-dihydroxyvitamin D(3) 24-hydroxylase, mitochondrial (Homo sapiens, UniProt Q07973, M416T); test: Inhibition of CYP24A1 M416T mutant expressed in […]; method in brief: as §1
[4] = biological target: T2, Sterol 26-hydroxylase, mitochondrial (Homo sapiens, UniProt Q02318); test: Inhibition of CYP27A1 expressed in […]
T2 sequence (Q02318 whole entry): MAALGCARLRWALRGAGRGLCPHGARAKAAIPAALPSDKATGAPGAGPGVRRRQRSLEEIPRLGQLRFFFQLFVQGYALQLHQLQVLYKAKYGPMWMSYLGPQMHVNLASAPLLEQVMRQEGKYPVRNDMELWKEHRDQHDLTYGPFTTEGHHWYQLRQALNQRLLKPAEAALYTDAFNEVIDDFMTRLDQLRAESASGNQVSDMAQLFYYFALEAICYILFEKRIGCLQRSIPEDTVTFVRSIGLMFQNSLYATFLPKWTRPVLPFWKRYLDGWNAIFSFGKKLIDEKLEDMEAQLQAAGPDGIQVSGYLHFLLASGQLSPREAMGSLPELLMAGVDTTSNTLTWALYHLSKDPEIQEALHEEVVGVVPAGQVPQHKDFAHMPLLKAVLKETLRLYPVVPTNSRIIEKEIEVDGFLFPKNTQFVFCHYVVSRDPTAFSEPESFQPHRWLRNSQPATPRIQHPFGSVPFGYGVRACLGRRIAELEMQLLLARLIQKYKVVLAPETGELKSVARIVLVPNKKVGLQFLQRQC
Method in brief: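 V79-4 fibroblasts stably expressing wild-type CYP27A1 were cultured in supplemented DMEM and plated in 6-well plates 24 h before use. They were incubated for 24 h in 1% BSA DMEM with 1α-OH-D₃ substrate plus DPPD, with inhibitors at four concentrations (10⁻⁴–10⁻⁷ M). No-inhibitor, dead-cell and no-cell controls were included. Methanol stopped the reaction, then Bligh-Dyer extraction and silica HPLC with photodiode-array detection quantified the metabolite.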

Sequence of 1,25-dihydroxyvitamin D(3) 24-hydroxylase, mitochondrial (Homo sapiens, UniProt Q07973, L148F) (Q07973 36-514 L148F limits assumed): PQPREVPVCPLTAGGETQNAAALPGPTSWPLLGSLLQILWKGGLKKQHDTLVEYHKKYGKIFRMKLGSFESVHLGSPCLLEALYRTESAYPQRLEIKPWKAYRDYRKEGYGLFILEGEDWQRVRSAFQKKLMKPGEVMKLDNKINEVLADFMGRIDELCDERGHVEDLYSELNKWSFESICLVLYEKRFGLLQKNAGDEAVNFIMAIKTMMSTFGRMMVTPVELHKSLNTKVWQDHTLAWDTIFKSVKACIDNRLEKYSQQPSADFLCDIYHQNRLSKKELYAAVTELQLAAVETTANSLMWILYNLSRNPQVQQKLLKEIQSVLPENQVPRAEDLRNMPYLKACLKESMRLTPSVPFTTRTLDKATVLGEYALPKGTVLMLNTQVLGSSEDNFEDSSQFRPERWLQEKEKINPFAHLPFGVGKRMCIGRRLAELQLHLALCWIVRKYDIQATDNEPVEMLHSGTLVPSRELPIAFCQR
Sequence of 1,25-dihydroxyvitamin D(3) 24-hydroxylase, mitochondrial (Homo sapiens, UniProt Q07973, M416T) (Q07973 36-514 M416T limits assumed): as the sequence (Q07973 36-514 L148F limits assumed) above, with F113L, M381T counted along it

SMILES	IC50 [1] [µM]	inhibition (INH) [2]	inhibition (INH) [3]	IC50 [4] [µM]
COc1ccc2c(c1)CCC(Cc1ccccc1CCc1ccccc1)C2=O (stereo not given)	25.6	Active	Active	–
COc1ccc2c(c1)CC/C(=C\c1ccccc1-c1ccccc1)C2=O	111	–	–	–
COc1ccc2c(c1)CC/C(=C\c1ccccc1/C=C/c1ccccc1)C2=O	5.08	–	–	5.69
COc1ccc2c(c1)CCC(Cc1ccccc1C(F)(F)F)C2=O (stereo not given)	2.08	–	–	5.34
CCc1ccccc1CC1CCc2cc(OC)ccc2C1=O (stereo not given)	1.92	–	–	8.23
COc1ccc2c(c1)CCC(Cc1ccccc1Br)C2=O (stereo not given)	16.3	–	–	0.059
COc1ccc2c(c1)CCC(Cc1ccccc1-c1ccccc1)C2=O (stereo not given)	128	–	–	–
COc1ccc2c(c1)CCC(Cc1ccccc1/C=C/c1ccccc1)C2=O (stereo not given)	343	–	–	–
COc1ccc2c(c1)CC/C(=C\c1ccccc1C(F)(F)F)C2=O	11.2	–	–	–
CCc1ccccc1/C=C1\CCc2cc(OC)ccc2C1=O	10.8	–	–	–
COc1ccc2c(c1)CC/C(=C\c1ccccc1C)C2=O	480	–	–	–
COc1ccc2c(c1)CCC(Cc1ccccc1C)C2=O (stereo not given)	127	–	–	–
COc1ccc2c(c1)CC/C(=C\c1ccccc1Br)C2=O	122	–	–	4.33
